# In the library only some 29% were active in any assay of this set; here they are far more common.
# CYP2C19 inh: human CYP2C19 inhibition. P33261. CYP2C19 Supersomes, luciferin-H EGE luminescence, 30 min. inhibition, % at 5 µM. actives 21% (n = 96,000);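 active = CYP2C19 inhibition above a set limit at 5 µM in the primary screen, cut at about 50% in these data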;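 also: plate controls were negative control wells for no effect and 2.5 mM tranylcypromine positive control for full effect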
# CYP2C9 inhib: inhibitors of human CYP2C9. P11712. CYP2C9 Supersomes, luciferin-H conversion, luminescence. inhibition, % at 5 µM. actives 20% (n = 96,000);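 active = blocking of liver enzyme CYP2C9 beyond about 50% at 5 µM, limit read from the data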
# Target sequence (P11712 whole entry, looked up): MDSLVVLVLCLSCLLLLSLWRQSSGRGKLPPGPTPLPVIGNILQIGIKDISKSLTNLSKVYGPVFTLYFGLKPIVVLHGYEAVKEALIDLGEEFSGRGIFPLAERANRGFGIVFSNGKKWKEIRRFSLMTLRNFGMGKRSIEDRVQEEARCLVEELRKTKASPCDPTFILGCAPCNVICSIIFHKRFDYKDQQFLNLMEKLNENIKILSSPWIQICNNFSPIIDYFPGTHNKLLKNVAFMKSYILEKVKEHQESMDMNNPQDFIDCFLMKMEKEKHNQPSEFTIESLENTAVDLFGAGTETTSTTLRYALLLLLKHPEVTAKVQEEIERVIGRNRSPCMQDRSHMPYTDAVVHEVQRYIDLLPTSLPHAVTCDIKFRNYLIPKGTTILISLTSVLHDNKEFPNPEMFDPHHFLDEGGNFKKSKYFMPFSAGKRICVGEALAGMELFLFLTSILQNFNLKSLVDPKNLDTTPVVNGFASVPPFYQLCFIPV
# CYP2C19 act: increases human CYP2C19 enzyme activity; P33261; recombinant CYP2C19, luciferin-H EGE luminescence; active compounds read high; 0 = fully inhibited enzyme, 1 = untreated enzyme; activation factor at 5 µM; 96,000 tested, under 10 active; AID 1025;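 active = activation factor of at least 2 at 5 µM in the primary screen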;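 also: 0 = wells with 2.5 mM tranylcypromine and 1 = vehicle-only wells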
# CYP2C9 act: activators of human CYP2C9; recombinant CYP2C9, luciferin-H conversion, luminescence; active compounds read high; factor 1 = untreated enzyme, 0 = blocked; AID 1024; P11712; activation factor at 5 µM; actives 1.4% (n = 96,000);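 active = activation factor of 2 or more for CYP2C9 at a 5 µM dose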;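 also: 0 = sulfaphenazole-blocked wells and 1 = vehicle-only wells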
# E coli WT exp: E. coli BW25113 growth inhibition, expanded screen | actives 0.15% (n = 98,000) | OD600 absorbance | growth inhibition, % at 100 µM;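 active = growth inhibition above about 50% at one test dose, limit read from the data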;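 also: growth measured after 20 h incubation at 37 °C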
# tolC growth inh: growth inhibitors of E. coli BW25113 tolC mutant | growth inhibition, % at 10 µM (by protocol) | actives 2.2% (n = 65,000) | OD615;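 active = growth inhibition at or above a cutoff equal to the mean over every tested compound plus 3 SD, cut at about 60% in these data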;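 also: growth measured after 20 h incubation at 37 °C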
#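 Test system: tolC-deleted E. coli BW25113 | Medium: LB with kanamycin 50 µg/mL | Compound dosing: Single concentration, 10 µM final per compound | Schedule: 37 °C, 20 h exposure | Measured by: OD at 615 nm | Evaluation: Percent growth inhibition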
# * marks the source's active call; other numbers are inactive results; / = not tested or not shown.
SMILES,CYP2C19 inh,CYP2C9 inhib,CYP2C19 act,CYP2C9 act,E coli WT exp,tolC growth inh
CC(=O)C(Cc1cnc(Cl)s1)(Cc1cnc(Cl)s1)C(C)=O,68.7*,10.7,0.3,0.9,1.0,/
O=C(CSc1nnc(-c2ccncc2)n1Cc1ccco1)Nc1ccccc1Cl,97.3*,89.3*,0,0.1,5.0,8.1
CCOc1ccc(N2C(=O)CC(N)C2=O)cc1 (stereo not drawn),/,/,/,/,3.0,6.5
O=C(NC1CCCC1)C1C2C=CC(C2)C1C(=O)N1CCOCC1 (stereo not drawn),7.6,8.3,0.9,0.9,-3.0,1.7
CCc1ccc(S(=O)(=O)NCc2cn3ccccc3n2)s1,85.8*,20.5,0.1,0.8,0.0,-24.8
CC(C)c1ccccc1NC(=O)c1ccco1,/,/,/,/,9.0,-9.7
Cc1ccc(-c2nc3ccccc3[nH]2)s1,39.5,32.6,0.6,0.7,15.0,14.1
O=C(Nc1ccccc1C(=O)N1CCOCC1)C1CCCO1 (stereo not drawn),-6.8,-15.7,1.1,1.2,-2.0,-28.5
CC(=O)c1c(C)nn(CC(O)Cn2c3c(c4cc(C)ccc42)CCCC3=O)c1C (stereo not drawn),54.3*,66.9*,0.5,0.3,1.0,8.6
CCSC1(SCC)N=C(N)C2(C#N)C(c3ccccc3)NC(C)=C(C)C12C#N (stereo not drawn),16.6,5.1,0.8,0.9,-24.0,9.9
CC(Oc1ccc(F)cc1)C(=O)Nc1sc2c(c1C(=O)NCc1cccnc1)CCCC2 (stereo not drawn),77.6*,93.6*,0.2,0.1,-8.0,/
C=CCc1cc(/C=N\NC(=O)CSc2nnc(CCCc3ccc(OC)c(C)c3)o2)cc(OC)c1O,86.3*,83.3*,0.1,0.2,0.0,/
O=C(NCc1nc(-c2ccccc2)no1)c1cccs1,56.5*,32.6,0.4,0.7,21.0,2.5
Cc1occc1-c1nnc(SCC(=O)c2cc3ccccc3oc2=O)o1,19.0,89.8*,0.8,0.1,-6.0,8.5
CCOC(=O)CN1C(=O)C2(OCCCO2)c2ccccc21,36.2,18.8,0.6,0.8,0.0,-7.7
O=C(NCCCN1CCOCC1)c1cc(-c2cccs2)on1,-1.6,-1.5,1,1,3.0,-12.5
Cc1cc(C(=O)OCC(=O)N2C(C)CCCC2C)c(C)o1 (stereo not drawn),/,/,/,/,-1.0,-1.3
CSCC[C@H](NC(=O)c1ccc(Cl)c(S(=O)(=O)N2CCCC2)c1)c1nc2ccccc2[nH]1,59.0*,67.9*,0.4,0.3,-14.0,/
COc1ccc(NC(=O)/C=C/c2cc(Br)ccc2OC)cc1,20.2,-72.2,0.8,1.7,-10.0,/
COc1ccc(CCNC(=O)c2cnn3cccnc23)cc1OC,27.4,-7.1,0.7,1.1,5.0,7.2
O=C(/C=C/c1cccc(Cl)c1)Nc1ccncc1,99.0*,98.7*,0,0,-7.0,/
CC1=C(c2ccc(C)cc2)S(=O)(=O)N(CC(=O)O)C1=O,-6.7,82.0*,1.1,0.2,-6.0,-19.6
Cn1cc(Cl)c(C(=O)OCC(=O)Nc2ccccc2)n1,82.9*,21.8,0.2,0.8,5.0,/
COc1ccc(CNc2nc3nc(C)c(Cl)c(=O)n3[nH]2)cc1OC,-14.0,75.6*,1.1,0.2,-2.0,-3.1
CCn1c(SCc2ccc(C(=O)Nc3nccs3)cc2)nnc1-c1ccc(N)cc1,28.9,67.8*,0.7,0.3,3.0,/
SMILES,CYP2C19 inh,CYP2C9 inhib,CYP2C19 act,CYP2C9 act,E coli WT exp,tolC growth inh
Cc1c(SCCO)c(=O)[nH]c2cc3c(cc12)OCO3,2.8,2.5,1,1,-2.0,/
Cc1sc(-n2c(C)cc(C=O)c2C)c(C(=O)O)c1C,-7.5,8.0,1.1,0.9,-4.0,/
COC(=O)CNC(=O)c1c(-c2c(Cl)cccc2Cl)noc1C,47.5,58.3*,0.5,0.4,-5.0,-10.4
Cc1cc(C(=O)Nc2cccc(C(=O)O)c2)oc1C,66.4*,28.1,0.3,0.7,-15.0,-1.2
CC(C)c1ccc(C2CC(=O)N3CN(Cc4ccco4)CSC3=C2C#N)cc1 (stereo not drawn),28.2,72.7*,0.7,0.3,10.0,8.1
COc1ccc(C(=O)Nc2cc(C)cc(C)c2)cc1S(=O)(=O)N1CCOCC1,26.4,1.8,0.7,1,-4.0,/
CSc1nsc(/C=C/Nc2ccc(C)cc2)c1C#N,7.0,27.1,0.9,0.7,-4.0,/
O=C(OCCCCN1C(=O)c2ccccc2C1=O)c1ccc(S(=O)(=O)N2CCCC2)cc1,-2.7,16.0,1,0.8,-13.0,28.2
CCN1CCCC1CNC(=O)c1ccc(CS(=O)(=O)c2ccccc2C)o1 (stereo not drawn),-12.2,-14.3,1.1,1.1,8.0,-13.3
CCn1c(SCC(=O)Nc2nc(-c3ccccc3)cs2)nnc1-c1ccccc1O,89.1*,95.3*,0.1,0,-1.0,86.0*
Cc1cc(C)c(S(=O)(=O)NCc2cn3c(C)csc3n2)c(C)c1,50.9*,-21.3,0.5,1.2,-1.0,2.7
O=c1[nH]c(SCc2nc3c(cnn3-c3ccccc3)c(=O)[nH]2)nc2ccccc12,41.1,43.8,0.6,0.6,-2.0,/
C=CCOc1cccc(C2C(C(=O)c3ccc(C)o3)=C(O)C(=O)N2c2nccs2)c1 (stereo not drawn),46.7,41.3,0.5,0.6,1.0,17.8
O=C(NC1CCCC1)C1CC1c1ccccc1 (stereo not drawn),73.4*,63.3*,0.3,0.4,7.0,-7.3
CCN(CC)S(=O)(=O)c1ccc(C)c(NC(=O)COC(=O)c2ccc(C)c(S(=O)(=O)N3CCOCC3)c2)c1,91.5*,95.7*,0.1,0,-4.0,/
CCOC(=O)c1c(NC(=O)CSc2nc(C)cc(C)c2C#N)sc(C(C)=O)c1C,23.6,18.1,0.8,0.8,4.0,3.2
Cc1ccc(N2C(=O)NC3(CCCCC3)C2=O)cc1,42.1,8.7,0.6,0.9,4.0,-13.6
CCCC(=O)Nc1ccccc1-c1nnn(CC(=O)Nc2ccc(OCC)cc2)n1,/,/,/,/,-3.0,7.2
CCSc1nc(C)cc(C)c1S(=O)(=O)c1ccccc1C,41.5,-45.6,0.6,1.5,0.0,/
CCCSc1cc(N2CCOCC2)nc(-c2ccccc2Cl)n1,9.0,57.4*,0.9,0.4,-1.0,/
O=C(/C=C/c1ccccc1)NCCSCc1ccccc1Cl,34.7,57.4*,0.7,0.4,-11.0,/
COc1ccc(OCC(=O)OCC(=O)NCc2ccco2)cc1,0.0,4.7,1,1,-11.0,/
O=C(C1CCCCC1)N1CCCC(c2nc(-c3ccc(F)cc3)no2)C1 (stereo not drawn),31.2,47.6,0.7,0.5,-10.0,-2.5
CCOC(=O)Cn1c(=O)oc2cc(S(=O)(=O)Nc3ccc(F)cc3)ccc21,37.7,58.1*,0.6,0.4,-2.0,13.2
Cc1ccc(OCC(=O)NCC(=O)n2nc(C)cc2C)cc1,48.4,-127.7,0.5,2.3*,2.0,11.0
Cc1cc(NC(=O)c2cccc(COc3ccc(Br)cc3)c2)no1,14.4,-8.7,0.9,1.1,-10.0,-5.4
